Source: ChEMBL document CHEMBL1123220, “Structure-activity studies of 16-methoxy-16-methyl prostaglandins” (1986)

Tests used:
Rattus norvegicus [1] = assay: Compound was evaluated for antisecretion activity using stomach perfusion test in the anesthetized rat (ig administration); format: functional; settings: for ED50: Rattus norvegicus, Stomach, po, read-out: ID50 (the source's name)
Rattus norvegicus [2] = assay: Compound was evaluated for antisecretion activity using stomach perfusion test in the anesthetized rat (iv administration); format: functional; settings: read-out: ID50 (the source's name)
Cricetinae gen. sp. [3] = assay: Antifertility activity was determined in hamsters (two to six dose levels, 6-18 animals per group) treated subcutaneously (sc) from day 4 to day 6 of gestation; format: functional, Mesocricetus auratus
In short: (§1)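 Syrian Golden hamsters dosed sc on three consecutive days, gestation days 4 to 6. Two to six dose levels, 6–18 animals per group. Animals killed on day 10 of gestation, and implantation sites and live fetuses counted.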

Mus musculus = assay: Compound was evaluated for diarrheal effect in mice (po administration); format: functional
In short: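 Mice fasted 24 h, then given logarithmically graded oral doses of 100–4000 μg/kg. Animals caged singly on blotting paper for 1 h, and stool dampness spots scored on a 0–4 scale. ED50 calculated by the Miller–Tainter method.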

Cricetinae gen. sp. [4] = assay: (§2) Antifertility activity was determined in hamsters (two to six dose levels, 6-18 animals per group) treated subcutaneously (sc) from day 4 to day 6 of gestation.; format: functional, Mesocricetus auratus; in short: as §1
[5] = Ratio of ED50 for diarrhea to ID50 (antisecretory activity); format: functional
Rattus norvegicus [6] = assay: Compound was evaluated for antisecretion activity using stomach perfusion test in the anesthetized rat (iv administration) in experiment 1; format: functional; settings: read-out: ID50 (the source's name)
In short: (§3)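 Stomach perfusion in anesthetized rats. Gastric hypersecretion driven by continuous iv histamine infusion at 1.5 mg/kg per hour. Compound given iv. ID50 read from a plot of response, as percent of control, against log dose.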

Rattus norvegicus [7] = assay: Compound was evaluated for antisecretion activity using stomach perfusion test in the anesthetized rat (iv administration) in experiment 2; format: functional; settings: read-out: ID50 (the source's name); in short: as §3
Cricetinae gen. sp. [8] = assay: as §2; format: functional, Cricetulus griseus; in short: as §1
Rattus norvegicus [9] = assay: Compound was evaluated for antisecretion activity using stomach perfusion test in the anesthetized rat (iv administration); At the dose of 500 ug/kg, some animals died; format: functional; settings: read-out: ID50 (the source's name)
[10] = Mus musculus, po, read-out: ED50

Row | Compound | ED50 (Rattus norvegicus [2]) [mg/kg] | ED50 (Cricetinae gen. sp. [3]) [mg/kg] | ED50 (Mus musculus; [10]) [mg/kg] | ED50 (Cricetinae gen. sp. [4]) [mg/kg] | also measured
1 | CCCCC(OC)[C@H](O)/C=C/C1[C@H](O)CC(=O)[C@@H]1CCCCCCC(=O)O (some centres not stated) |  |  |  |  | ED50 (Rattus norvegicus [1]): > 0.1 mg/kg
2 | CCCC[C@](C)(OC)[C@H](O)/C=C/C1[C@H](O)CC(=O)[C@@H]1C/C=C\CCCC(=O)OC (some centres not stated) | 0.5 | > 1 | 0.479 |  | 
3 | CCCC[C@@](C)(OC)[C@@H](O)/C=C/C1[C@H](O)C[C@H](O)[C@@H]1C/C=C\CCCC(=O)OC (some centres not stated) | > 2 |  | > 4 | > 4 | 
4 | CCCC[C@@](C)(OC)[C@H](O)/C=C/C1[C@H](O)C[C@H](O)[C@@H]1C/C=C\CCCC(=O)OC (some centres not stated) | 1.5 |  | 0.888 | 0.6 | 
5 | CCCCC[C@H](O)/C=C/[C@H]1[C@H](O)CC(=O)[C@@H]1C/C=C\CCCC(=O)O [DINOPROSTONE] | 0.026 |  | 1.5 | 0.7 | Ratio [5]: 58; ED50 (Rattus norvegicus [1]): > 0.1 mg/kg
6 | CCCC[C@](C)(OC)[C@@H](O)/C=C/C1[C@H](O)C[C@H](O)[C@@H]1C/C=C\CCCC(=O)OC (some centres not stated) | > 4 |  | > 4 | > 4 | 
7 | CCCC[C@](C)(OC)[C@@H](O)/C=C/C1[C@H](O)CC(=O)[C@@H]1CCCCCCC(=O)OC (stereo in doubt; form 1) | > 3 | > 2.5 |  |  | ED50 (Mus musculus): >4 mg/kg
8 | CCCC[C@@](C)(OC)[C@@H](O)/C=C/C1[C@H](O)CC(=O)[C@@H]1CCCCCCC(=O)OC (some centres not stated) | > 1 | > 2.5 | > 4 |  | 
9 | CCCCC[C@H](O)/C=C/[C@H]1[C@H](O)CC(=O)[C@@H]1CCCCCCC(=O)O [ALPROSTADIL] | 0.0285 |  | 1.02 | 1.8 | Ratio [5]: 36
10 | CCCC[C@](C)(OC)[C@H](O)/C=C/C1[C@H](O)C[C@H](O)[C@@H]1C/C=C\CCCC(=O)OC (some centres not stated) | > 2 |  | 1.81 | 1.5 | 
11 | CCCC[C@](C)(OC)[C@@H](O)/C=C/C1[C@H](O)CC(=O)[C@@H]1C/C=C\CCCC(=O)OC (some centres not stated) | 1.5 | > 1 | 0.912 |  | 
12 | CCCC[C@@](C)(OC)[C@H](O)/C=C/C1[C@H](O)CC(=O)[C@@H]1C/C=C\CCCC(=O)OC (some centres not stated) | 0.0072 | > 1 | 0.757 |  | Ratio [5]: 105
13 | CCCC[C@](C)(OC)[C@@H](O)/C=C/C1[C@H](O)CC(=O)[C@@H]1CCCCCCC(=O)OC (stereo in doubt; form 2) |  |  |  |  | ED50 (Rattus norvegicus [6]): 0.1 mg/kg; ED50 (Rattus norvegicus [7]): 0.3 mg/kg; ED50 (Mus musculus): 0.774 mg/kg
14 | CCCC[C@@](C)(OC)[C@@H](O)/C=C/C1[C@H](O)CC(=O)[C@@H]1C/C=C\CCCC(=O)OC (some centres not stated) |  | > 1 |  |  | 
15 | CCCC[C@@](C)(OC)[C@H](O)/C=C/C1[C@H](O)CC(=O)[C@@H]1CCCCCCC(=O)OC (some centres not stated) | 0.0045 | > 2.5 | 1.35 |  | Ratio [5]: 300; ID50 (Rattus norvegicus [1]): 0.015 mg/kg; ED50 (Rattus norvegicus [1]): 0.015 mg/kg
16 | CCCCC[C@H](O)/C=C/[C@@H]1[C@@H](C/C=C\CCCC(=O)O)[C@@H](O)C[C@H]1O [DINOPROST] |  |  | 0.57 |  | ED50 (Cricetinae gen. sp. [8]): 0.06 mg/kg; ED50 (Rattus norvegicus [9]): > 0.3 mg/kg
17 | CCCC[C@@H](OC)[C@H](O)/C=C/C1[C@H](O)CC(=O)[C@@H]1C/C=C\CCCC(=O)O (some centres not stated) | > 0.05 |  |  |  | 
